Reference: ChEMBL document CHEMBL4706643 (J Med Chem, 2021)
The source made the active and inactive calls. The calls are words filed in the database; no cut-off is given here.

Key:
[1] = biological target: T1, Hepatic sodium/bile acid cotransporter (Homo sapiens, UniProt Q14973); test: Inhibition of human NTCP-mediated [3H]-TCA uptake expressed in human HepG2 cells at 2 uM incubated for 2 hrs followed by substrate addition and measured for 10 mins by microbeta liquid scintillation counter analysis; assay type: cell-based; conditions: hepg2, 2.167 h, time 130 min
T1 sequence (Q14973 whole entry): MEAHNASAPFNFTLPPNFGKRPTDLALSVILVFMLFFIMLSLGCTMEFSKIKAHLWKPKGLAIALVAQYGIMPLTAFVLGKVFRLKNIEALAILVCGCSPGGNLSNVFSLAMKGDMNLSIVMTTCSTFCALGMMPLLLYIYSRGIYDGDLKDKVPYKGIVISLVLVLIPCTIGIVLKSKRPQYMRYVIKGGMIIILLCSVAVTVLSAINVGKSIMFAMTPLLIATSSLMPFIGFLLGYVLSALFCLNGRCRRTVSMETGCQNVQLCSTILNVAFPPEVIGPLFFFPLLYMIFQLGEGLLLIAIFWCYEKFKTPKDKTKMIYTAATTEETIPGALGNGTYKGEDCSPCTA
Method in brief: (§1)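 HepG2 cells expressing NTCP (human, mouse, monkey or tree shrew) seeded 4–6 h, PMM 20–24 h; compound 2 h, then Na+ Ringer's buffer with 2 μM 3H-TCA, 37 °C 10 min; PBS washes, lysis in 1% Triton X-100, scintillation counting. Single-concentration lines at 2 μM.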

HepG2 [2] = test: Cytotoxicity against human HepG2 cells at 100 uM; assay type: cell-based; conditions: hepg2, 100 µM
[3] = biological target: T2, Hepatic sodium/bile acid cotransporter (Mus musculus, UniProt O08705); test: Inhibition of mouse NTCP-mediated [3H]-TCA uptake expressed in human HepG2 cells at 2 uM incubated for 2 hrs followed by substrate addition and measured for 10 mins by microbeta liquid scintillation counter analysis; assay type: cell-based; conditions: hepg2, 2.167 h, time 130 min; method in brief: as §1
T2 sequence (O08705 whole entry): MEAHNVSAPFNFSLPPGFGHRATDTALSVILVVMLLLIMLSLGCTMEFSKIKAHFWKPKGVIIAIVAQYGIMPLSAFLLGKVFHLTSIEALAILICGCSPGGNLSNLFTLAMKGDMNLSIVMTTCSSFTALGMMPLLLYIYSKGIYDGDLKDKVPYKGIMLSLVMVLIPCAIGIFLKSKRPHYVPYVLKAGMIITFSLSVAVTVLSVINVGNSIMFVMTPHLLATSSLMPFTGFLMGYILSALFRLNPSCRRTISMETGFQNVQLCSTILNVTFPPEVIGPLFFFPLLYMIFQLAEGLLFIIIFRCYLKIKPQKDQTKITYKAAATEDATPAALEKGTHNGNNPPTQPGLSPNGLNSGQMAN

Hepatitis delta virus [4] = test: Antiviral activity against HDV infected in human HepG2-NTCP cells assessed as reduction in HDV delta Ag measured 5 days post infection by DAPI staining based immunofluorescence assay relative to control; assay type: functional, cell-based; conditions: time 5.0 day
Method in brief: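 HepG2-NTCP cells infected with HDV in presence of compound; delta antigen stained at dpi 5 with FITC-labelled anti-delta antibody, nuclei with DAPI; high-content imaging and image analysis give infection ratio relative to DMSO control.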

[5] = Intrinsic clearance in human liver microsomes at 1 uM preincubated for 5 mins followed by NADPH addition and measured upto 60 mins by LC-MS analysis; assay type: ADME, Microsome; conditions: read-out: CLH
Method in brief: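 Human or mouse liver microsomes, final 1 mg/mL in 0.05 M phosphate buffer pH 7.4; compound final 1 μM, preincubated 37 °C 5 min, started with 1 mM NADPH; sampled at 0, 5, 15, 30, 60 min, methanol quench, −20 °C 1 h, centrifuged, supernatant by LC–MS.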

Hepatitis delta virus [6] = test: Antiviral activity […] infected in C57B/L transgenic mouse harbouring human NTCP assessed as decrease in viral RNA levels in liver at 40 mg/kg, ip administered as single dose followed by HDV challenge at day 2 and measured at day 8 post infection by qPCR analysis; assay type: functional, organism-based; conditions: time 8.0 day
Method in brief: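 Neonatal hNTCP-transgenic C57B/L mice received 40 mg/kg i.p. before HDV inoculation, either once or on two consecutive days (n = 4 per group; vehicle group n = 5). HDV was given at 5 × 10⁹ Geq i.p. on day 9 after birth, and mice were sacrificed on day 15. Liver RNA was assayed by RT-qPCR on cDNA from 20 ng RNA, with NTCP mRNA also measured. Group medians are shown.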

[7] = Tmax in C57BL/6 mouse at 10 mg/kg, ip; assay type: ADME, organism-based; conditions: in vivo
Method in brief: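 Male C57BL/6 mice (n = 3), single dose IV 5 mg/kg, IP 10 mg/kg or PO 10 mg/kg in DMSO:cremophor:0.9% NaCl 5:5:90; plasma parameters reported as means.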

HepG2 [8] = test: Inhibition of tree shrew NTCP-mediated [3H]-TCA uptake expressed in human HepG2 cells at 2 uM incubated for 2 hrs followed by substrate addition and measured for 10 mins by microbeta liquid scintillation counter analysis; assay type: cell-based; conditions: Scandentia; method in brief: as §1
HepG2 [9] = test: Inhibition of monkey NTCP-mediated [3H]-TCA uptake expressed in human HepG2 cells at 2 uM incubated for 2 hrs followed by substrate addition and measured for 10 mins by microbeta liquid scintillation counter analysis; assay type: cell-based; conditions: Macaca mulatta; method in brief: as §1
[10] = biological target: T3, Ileal sodium/bile acid cotransporter (Homo sapiens, UniProt Q12908); test: Inhibition of human ASBT
T3 sequence (Q12908 whole entry): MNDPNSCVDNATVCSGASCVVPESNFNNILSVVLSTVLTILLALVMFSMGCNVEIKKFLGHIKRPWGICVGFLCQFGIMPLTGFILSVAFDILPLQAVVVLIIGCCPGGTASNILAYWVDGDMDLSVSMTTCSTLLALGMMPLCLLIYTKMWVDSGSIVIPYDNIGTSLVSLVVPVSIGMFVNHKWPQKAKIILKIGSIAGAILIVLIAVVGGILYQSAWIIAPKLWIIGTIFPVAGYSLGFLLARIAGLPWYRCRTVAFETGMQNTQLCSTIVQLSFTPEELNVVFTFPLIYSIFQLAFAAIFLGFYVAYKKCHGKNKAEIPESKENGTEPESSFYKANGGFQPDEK

Hepatitis B virus = test: Antiviral activity against HBV infected in human HepG2-NTCP cells assessed as reduction in HBV viral transcription at 10 uM cells inoculated with virus for 4 hrs at room temperature and 37 degree C for 24 hrs followed inoculum changed with PMM medium for every 2 days until day 5 post infection by DIG-labelled GAPDH based northern blot analysis; assay type: functional, organism-based; conditions: time 28.0 hrs
Method in brief: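 Infected HepG2-NTCP cells given compound either with the HBV inoculum or at dpi 3–5; RNA extracted with TRIzol, run on 1.0% agarose–formaldehyde/MOPS gel. Northern blot as for Southern, probed with DIG-labelled full-length HBV genome plus DIG-labelled GAPDH probe.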

## CC[C@@H]1NC(=O)[C@H]([C@@H]2O[C@@H](Sc3cccc(OCc4ccccc4)c3)C[C@H]2C)N(C)C(=O)[C@H](C(C)C)N(C)C(=O)[C@H](CC(C)C)N(C)C(=O)[C@H](CC(C)C)N(C)C(=O)[C@@H](C)NC(=O)[C@H](C)NC(=O)[C@H](CC(C)C)N(C)C(=O)[C@H](C(C)C)NC(=O)[C@H](CC(C)C)N(C)C(=O)CN(C)C1=O
[1]
  inhibition (INH): Active
HepG2 [2]
  Activity: Non-Toxic
[3]
  inhibition (INH): Active
Hepatitis delta virus [4]
  Activity: Dose-dependent effect
[5]
  microsomal CLint at 1 µM: 8 µL/min/mg
Hepatitis delta virus [6]
  Activity: Active
[7]
  Tmax: 2 h
HepG2 [8]
  inhibition: Active
HepG2 [9]
  inhibition: Active
[10]
  inhibition (INH): Not Active
Hepatitis B virus
  Activity: Active
